Source: ChEMBL document CHEMBL3769384, “Discovery of Tetrahydropyrazolopyridine as Sphingosine 1-Phosphate Receptor 3 (S1P3)-Sparing S1P1 Agonists Active at Low Oral Doses” (J Med Chem, 2016)
Active and inactive are the calls of the source. The calls are words filed in the database; no cut-off is given here.

What was measured:
[1] = target: T1, Sphingosine 1-phosphate receptor 1 (Homo sapiens, UniProt P21453); assay: Agonist activity at human S1P1 receptor expressed in RH7777 cells by [35S]GTP-gammaS accumulation assay; type: cell-based
T1 sequence (P21453 whole entry): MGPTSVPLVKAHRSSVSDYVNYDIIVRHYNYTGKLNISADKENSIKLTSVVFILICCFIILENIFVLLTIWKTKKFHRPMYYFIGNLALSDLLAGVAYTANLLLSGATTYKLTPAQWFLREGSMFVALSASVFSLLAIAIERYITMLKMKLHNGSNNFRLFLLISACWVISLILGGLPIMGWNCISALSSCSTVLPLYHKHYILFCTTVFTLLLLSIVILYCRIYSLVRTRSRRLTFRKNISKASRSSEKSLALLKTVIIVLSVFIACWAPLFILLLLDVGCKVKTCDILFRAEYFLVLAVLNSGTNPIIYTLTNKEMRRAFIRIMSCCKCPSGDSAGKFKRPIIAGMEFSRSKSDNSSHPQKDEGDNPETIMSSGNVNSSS
Summary of the method: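 RH7777 S1P1 membranes (1.5 µg/well) precoupled 30 min on ice to WGA SPA beads in 20 mM HEPES, 10 mM MgCl2, 100 mM NaCl, pH 7.4, with 10 µM GDP and 90 µg/mL saponin (final). 0.5 nM [35S]GTPγS final added to compound; plates read immediately by scintillation proximity.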

Rattus norvegicus [2] = assay: Lymphopenia activity in Lewis rat at 1 mg/kg, po measured after 24 hrs; type: functional, organism-based
[3] = target: Sphingosine 1-phosphate receptor 3 (Homo sapiens, UniProt Q99500); assay: Agonist activity at human S1P3 receptor expressed in RBL cells by [35S]GTP-gammaS accumulation assay; type: cell-based
Chain of Sphingosine 1-phosphate receptor 3 (Q99500 whole entry): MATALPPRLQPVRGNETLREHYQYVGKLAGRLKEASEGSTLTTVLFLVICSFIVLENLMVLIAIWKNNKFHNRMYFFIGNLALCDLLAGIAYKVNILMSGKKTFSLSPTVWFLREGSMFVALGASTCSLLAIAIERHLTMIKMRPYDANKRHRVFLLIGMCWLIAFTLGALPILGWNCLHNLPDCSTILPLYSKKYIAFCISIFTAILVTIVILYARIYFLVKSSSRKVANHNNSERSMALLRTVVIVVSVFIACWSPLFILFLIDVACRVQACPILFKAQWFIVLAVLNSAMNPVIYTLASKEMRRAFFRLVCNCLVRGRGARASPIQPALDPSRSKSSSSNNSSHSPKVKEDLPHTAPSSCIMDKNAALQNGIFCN
Summary of the method: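 Sucrose-gradient-purified RBL S1P3 membranes (0.44 µg/well) precoupled 30 min on ice to WGA SPA beads with 2 µg/well saponin in HEPES/MgCl2/NaCl buffer pH 7.4. 5 µM GDP final and 0.3 nM [35S]GTPγS final added, then dispensed onto compound in DMSO. Read by scintillation proximity after 3 h at room temperature.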

[4] = target: T1, Sphingosine 1-phosphate receptor 1; assay: Agonist activity at human S1P1 receptor expressed in CHO-K1 EDG1 cells by beta-arrestin recruitment assay; type: cell-based
Summary of the method: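 CHO-K1 cells stably expressing beta-arrestin 2 and S1P1 fused to complementing beta-galactosidase fragments; grown to 80% confluency, harvested enzyme-free, resuspended in HEPES/BSA assay buffer pH 7.4. Cells at 1x10^4/well added to compound in DMSO, 90 min at 37°C/5% CO2, then 15 min at room temperature; chemiluminescent detection mix 60 min at room temperature, luminescence read.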

[5] = Lipophilicity, log D of the compound at pH 7.4 by chromatography; type: physicochemical; conditions: buffer
Rattus norvegicus [6] = assay: Lymphopenia activity in Lewis rat at 1 mg/kg, po measured after 2 to 4 hrs; type: functional, organism-based
Rattus norvegicus [7] = assay: Lymphopenia activity in Lewis rat at 1 mg/kg, po measured at 8 hrs; type: functional, organism-based

Compound | EC50 [1] | EC50 [3] | EC50 [4] | chromatographic logD [5] | Activity (Rattus norvegicus [2]) | Activity (Rattus norvegicus [6]) | Activity (Rattus norvegicus [7])
CC(C)Oc1ccc(-c2nnc(N3CCC(N4CCCC(C(=O)O)C4)CC3)s2)cc1Cl (stereo unspecified) | 3.98 µM | – | – | – | – | – | –
CC(C)Oc1ccc(-c2nnc(-n3cc4c(n3)CCN(CCC(=O)O)C4)s2)cc1Cl | 0.0126 µM | > 31.6 µM | 0.00398 µM | 3.26 | inactive | Active | –
CC(C)Oc1ccc(-c2nnc(-n3cc4c(n3)CCN(CCCC(=O)O)C4)s2)cc1C#N | – | > 31.6 µM | 0.00631 µM | 2.87 | – | – | –
CC(C)Oc1ccc(-c2nnc(N3CCNCC3)s2)cc1Cl | 6.31 µM | – | – | – | – | – | –
Cc1c2c(nn1-c1nnc(-c3ccc(OC(C)C)c(C#N)c3)s1)CCNC2 | 0.1 µM | > 31.6 µM | 0.0631 µM | 3.73 | – | – | –
CC(C)Oc1ccc(-c2nnc(-c3ccno3)s2)cc1Cl | 1 µM | > 31.6 µM | – | 6.93 | – | – | –
CC(C)Oc1ccc(-c2nnc(-c3ccccc3)s2)cc1Cl | 0.251 µM | 20 µM | – | 8.65 | – | – | –
CC(C)Oc1ccc(-c2nnc(NC3=CCNCC3)s2)cc1Cl | 1.58 µM | – | – | – | – | – | –
CC(C)Oc1ccc(-c2nnc(NCCNCCC(=O)O)s2)cc1Cl | > 31.6 µM | – | – | – | – | – | –
CC(C)Oc1ccc(-c2nnc(-n3ncc4c3CCNC4)s2)cc1Cl | 0.398 µM | > 31.6 µM | 0.794 µM | 4.87 | – | – | –
CCCCCCCCc1ccc(CCC(N)(CO)CO)cc1 | – | – | – | – | – | Active | –
CC(C)Oc1ccc(-c2nnc(-c3cncn3C)s2)cc1Cl | 0.0631 µM | > 31.6 µM | – | 5.7 | – | – | –
CC(C)Oc1ccc(-c2nnc(NCCN)s2)cc1Cl | > 31.6 µM | – | – | – | – | – | –
Cc1c2c(nn1-c1nnc(-c3ccc(OC(C)C)c(C#N)c3)s1)CNCC2 | – | > 31.6 µM | 0.158 µM | 4.23 | – | – | –
Cc1nn(-c2nnc(-c3ccc(OC(C)C)c(Cl)c3)s2)c(C)c1CC(=O)O | 1 µM | > 31.6 µM | 1.58 µM | 3.62 | – | – | –
Cc1c(-c2noc(-c3ccc(OC(C)C)c(C#N)c3)n2)ccc2c1CCN(CCC(=O)O)C2 | 0.0316 µM | > 39.8 µM | 0.00501 µM | 3.41 | – | – | –

The next lines start with results.

EC50 [1] | EC50 [3] | EC50 [4] | chromatographic logD [5] | Compound | Activity (Rattus norvegicus [2]) | Activity (Rattus norvegicus [6]) | Activity (Rattus norvegicus [7])
0.501 µM | > 31.6 µM | 0.126 µM | 3.37 | CC(C)Oc1ccc(-c2nnc(-n3cc4c(n3)CCNC4)s2)cc1C#N | – | – | –
0.1 µM | – | – | – | CC(C)Oc1ccc(-c2nnc(N3CCc4cc(CCC(=O)O)ccc43)s2)cc1Cl | – | – | –
0.0158 µM | > 31.6 µM | 0.00316 µM | 2.76 | Cc1c2c(nn1-c1nnc(-c3ccc(OC(C)C)c(C#N)c3)s1)CCN(CCC(=O)O)C2 | – | Active | Active
10 µM | > 31.6 µM | – | 5.59 | CC(C)Oc1ccc(-c2nnc(-c3cnn(CCN4CCOCC4)c3)s2)cc1Cl | – | – | –
2.51 µM | > 31.6 µM | – | 3.16 | Cc1c(-c2nnc(-c3ccc(OC(C)C)c(Cl)c3)s2)cnn1CCC(=O)O | – | – | –
1.26 µM | – | – | – | CC(C)Oc1ccc(-c2nnc(Nc3ccc(CC(=O)O)cc3)s2)cc1Cl | – | – | –
25.1 µM | > 31.6 µM | – | 2.82 | CC(C)Oc1ccc(-c2nnc(-c3cnn(CC(=O)O)c3)s2)cc1Cl | – | – | –
0.0398 µM | > 31.6 µM | 0.02 µM | 4.3 | Cc1nn(-c2nnc(-c3ccc(OC(C)C)c(Cl)c3)s2)c(C)c1CCC(=O)O | – | – | –
0.631 µM | > 31.6 µM | – | 5 | CC(C)Oc1ccc(-c2nnc(-c3cn[nH]c3)s2)cc1Cl | – | – | –
0.251 µM | > 31.6 µM | – | 7.04 | CC(C)Oc1ccc(-c2nnc(-c3ccnn3C)s2)cc1Cl | – | – | –
0.501 µM | > 31.6 µM | – | 6.18 | CC(C)Oc1ccc(-c2nnc(-n3cncn3)s2)cc1Cl | – | – | –
0.0501 µM | > 31.6 µM | 0.00501 µM | 2.58 | CC(C)Oc1ccc(-c2nnc(-n3cc4c(n3)CCN(CCC(=O)O)C4)s2)cc1C#N | – | Active | Active
0.0126 µM | > 31.6 µM | 0.00501 µM | 3.56 | CC(C)Oc1ccc(-c2nnc(-n3cc4c(n3)CCN(CCCC(=O)O)C4)s2)cc1Cl | – | – | –
0.126 µM | > 31.6 µM | – | 5.45 | Cc1[nH]ncc1-c1nnc(-c2ccc(OC(C)C)c(Cl)c2)s1 | – | – | –
– | > 31.6 µM | 0.1 µM | 2.88 | Cc1c2c(nn1-c1nnc(-c3ccc(OC(C)C)c(C#N)c3)s1)CCN(CC(=O)O)C2 | – | – | –
2.51 µM | – | – | – | CC(C)Oc1ccc(-c2nnc(NC3CCN(CC(=O)O)CC3)s2)cc1Cl | – | – | –
0.126 µM | 19.9 µM | 0.0501 µM | 3.54 | CC(C)Oc1ccc(-c2nnc(-n3ncc4c3CCN(CCC(=O)O)C4)s2)cc1Cl | – | inactive | –
0.251 µM | > 31.6 µM | – | 7.76 | Cc1nc(C)c(-c2nnc(-c3ccc(OC(C)C)c(Cl)c3)s2)s1 | – | – | –
0.631 µM | > 31.6 µM | 0.631 µM | 4.44 | CC(C)Oc1ccc(-c2nnc(-n3cc4c(n3)CCNC4)s2)cc1Cl | – | – | –
0.251 µM | – | – | – | CC(C)Oc1ccc(-c2nnc(N3CCOc4c(CCC(=O)O)cccc43)s2)cc1Cl | – | – | –
0.126 µM | > 31.6 µM | 0.158 µM | 5.32 | Cc1c2c(nn1-c1nnc(-c3ccc(OC(C)C)c(Cl)c3)s1)CCNC2 | – | – | –
